Test results published in ChEMBL document CHEMBL1255422, “Novel FKS mutations associated with echinocandin resistance in Candida species” (Antimicrob Agents Chemother, 2010).
≈ marks a conversion by molar mass, not a printed value. Numbered stars: 1 amine (or outer) side, 2 acyl side, 3 side chain; on linkers, the order of the positions; unused ones are H or OH. Bridge positions count the residues as written; N and C are the ends. Square brackets hold non-standard residues; d marks the D form. Peptide text beside a SMILES is read from it. * marks the point of attachment. hTyr(3S-OH,4S-OH,3'-OSO3H) = N[C@H](C(=O)O)[C@H](O)[C@@H](O)c1ccc(O)c(OS(=O)(=O)O)c1; pTerphenylCO(4''-OnC5H11) = CCCCCOc1ccc(-c2ccc(-c3ccc(C(=O)*)cc3)cc2)cc1; Orn(4R-OH,5R-OH) = O=C([C@H](C[C@@H](O)[C@@H](O)N[*:3])N[*:1])[*:2]; hTyr(3S-OH,4S-OH) = N[C@H](C(=O)O)[C@H](O)[C@@H](O)c1ccc(O)cc1; Pro(3S-OH,4S-Me) = C[C@H]1CN[C@H](C(=O)O)[C@H]1O; X1 = CCCCCOc1ccc(-c2cc(-c3ccc(C(=O)*)cc3)no2)cc1; Gln(3R-OH) = NC(=O)C[C@@H](O)[C@H](N)C(=O)O; Hyp = O=C(O)[C@@H]1C[C@@H](O)CN1

Legend:
Candida tropicalis [1] = experiment: Antifungal activity against wild type Candida tropicalis ATCC 750; assay type: functional
In short: (§1)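 Whole-cell MIC testing of clinical isolates alongside reference strains. Each MIC is the geometric mean of three repetitions.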

Candida tropicalis [2] = experiment: Antifungal activity against Candida tropicalis CT-C1 harboring FKS1 T227C mutant gene; assay type: functional; in short: as §1
Nakaseomyces glabratus [3] = experiment: Antifungal activity against wild type Candida glabrata ATCC 90030; assay type: functional
In short: (§2)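 MIC by broth dilution. The reported value is the geometric mean of three repetitions. Clinical isolates were tested alongside reference strains C. glabrata ATCC 90030, C. tropicalis ATCC 750, C. albicans ATCC 90028, 205 and 177.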

Nakaseomyces glabratus [4] = experiment: Antifungal activity against Candida glabrata CG-C2 harboring FKS1 T1885C mutant gene; assay type: functional; in short: as §1
Nakaseomyces glabratus [5] = experiment: Antifungal activity against Candida glabrata CG-C3 harboring FKS2 T1987C mutant gene; assay type: functional; in short: as §1
Candida albicans [6] = experiment: Antifungal activity against wild type Candida albicans ATCC 90028; assay type: functional; in short: as §1
Candida albicans [7] = experiment: Antifungal activity against Candida albicans 177 harboring FKS1 T1922C mutant gene; assay type: functional; in short: as §1
Candida albicans [8] = experiment: Antifungal activity against Candida albicans 205 harboring FKS1 T1933C mutant gene; assay type: functional; in short: as §1
[9] = Inhibition of Candida tropicalis ATCC 750 wild type FKS
In short: (§3)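 1,3-β-d-glucan synthase complexes were isolated from each strain and titrated against echinocandin to generate inhibition curves. IC50 was taken from the inhibition kinetics and given as the arithmetic mean of three repetitions.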

[10] = Inhibition of Candida tropicalis CT-C1 FKS1 T227C mutant; in short: as §3
[11] = Inhibition of Candida glabrata CG-C2 FKS1 T1885C mutant; parameters: species or system Nakaseomyces glabratus; in short: as §3
[12] = Inhibition of Candida glabrata CG-C3 FKS2 T1987C mutant; parameters: species or system Nakaseomyces glabratus; in short: as §3
[13] = Inhibition of Candida albicans ATCC 90028 wild type FKS; in short: as §3
[14] = Inhibition of Candida albicans 177 FKS1 T1922C mutant; in short: as §3
[15] = Inhibition of Candida albicans 205 FKS1 T1933C mutant; in short: as §3
[16] = Inhibition of Candida glabrata CG-C2 FKS
[17] = Inhibition of Candida glabrata CG-C3 FKS
Nakaseomyces glabratus [18] = experiment: Antifungal activity against Candida glabrata clinical isolate by broth dilution assay; assay type: functional; in short: as §2
Candida tropicalis [19] = experiment: Antifungal activity against Candida tropicalis clinical isolate by broth dilution assay; assay type: functional; in short: as §2
[20] = Inhibition of Candida glabrata ATCC 90030 wild type FKS; parameters: species or system Nakaseomyces glabratus; in short: as §3
Nakaseomyces glabratus [21] = experiment: Antifungal activity against Candida glabrata clinical isolate assessed as percent isolates by broth dilution assay
Candida tropicalis [22] = experiment: Antifungal activity against Candida tropicalis clinical isolate assessed as percent isolates by broth dilution assay
[23] = Inhibition of Candida tropicalis CT-C1 FKS

| Structure (SMILES) | MIC (Candida tropicalis [1]) | MIC (Candida tropicalis [2]) | MIC (Nakaseomyces glabratus [3]) | MIC (Nakaseomyces glabratus [4]) | MIC (Nakaseomyces glabratus [5]) | MIC (Candida albicans [6]) | MIC (Candida albicans [7]) | MIC (Candida albicans [8]) | IC50 [9] | IC50 [10] | IC50 [11] | IC50 [12] | IC50 [13] | IC50 [14] | IC50 [15] | IC50 [20] | further results |
| --- | --- | --- | --- | --- | --- | --- | --- | --- | --- | --- | --- | --- | --- | --- | --- | --- | --- |
| CCCCCOc1ccc(-c2ccc(-c3ccc(C(=O)N[C@H]4C[C@@H](O)[C@@H](O)NC(=O)[C@@H]5[C@@H](O)[C@@H](C)CN5C(=O)[C@H]([C@@H](C)O)NC(=O)[C@H]([C@H](O)[C@@H](O)c5ccc(O)cc5)NC(=O)[C@@H]5C[C@@H](O)CN5C(=O)[C@H]([C@@H](C)O)NC4=O)cc3)cc2)cc1 [ANIDULAFUNGIN] ({pTerphenylCO(4''-OnC5H11)}-[Orn(4R-OH,5R-OH)]T[Hyp][hTyr(3S-OH,4S-OH)]T[Pro(3S-OH,4S-Me)]; lactam 1-C) | 0.06 µg/mL (≈ 0.0526 µM) | 1 µg/mL (≈ 0.877 µM) | < 0.03 µg/mL | 4 µg/mL (≈ 3.51 µM) | 8 µg/mL (≈ 7.02 µM) | 0.03 µg/mL (≈ 0.0263 µM) | 0.83 µg/mL (≈ 0.728 µM) | 1.33 µg/mL (≈ 1.17 µM) | 0.00233 µg/mL (≈ 0.00204 µM) | 0.06128 µg/mL (≈ 0.0537 µM) | 12.778 µg/mL (≈ 11.2 µM) | 16.882 µg/mL (≈ 14.8 µM) | 0.0005 µg/mL (≈ 0.000438 µM) | 1.091 µg/mL (≈ 0.957 µM) | 0.2454 µg/mL (≈ 0.215 µM) |  | IC50 [16]: 14.26 µg/mL (≈ 12.5 µM); IC50 [17]: 13.29 µg/mL (≈ 11.7 µM) |
| CC[C@H](C)C[C@H](C)CCCCCCCCC(=O)N[C@H]1C[C@@H](O)[C@@H](NCCN)NC(=O)[C@@H]2[C@@H](O)CCN2C(=O)[C@H]([C@H](O)CCN)NC(=O)[C@H]([C@H](O)[C@@H](O)c2ccc(O)cc2)NC(=O)[C@@H]2C[C@@H](O)CN2C(=O)[C@H]([C@@H](C)O)NC1=O [CASPOFUNGIN] | 0.25 µg/mL (≈ 0.229 µM) | 4 µg/mL (≈ 3.66 µM) | 0.03 µg/mL (≈ 0.0274 µM) | 8 µg/mL (≈ 7.32 µM) | > 16 µg/mL | 0.12 µg/mL (≈ 0.11 µM) | 4 µg/mL (≈ 3.66 µM) | 8 µg/mL (≈ 7.32 µM) | 0.00233 µg/mL (≈ 0.00213 µM) | 0.06128 µg/mL (≈ 0.056 µM) | 12.778 µg/mL (≈ 11.7 µM) | 16.882 µg/mL (≈ 15.4 µM) | 0.0005 µg/mL (≈ 0.000457 µM) | 1.091 µg/mL (≈ 0.998 µM) | 0.2454 µg/mL (≈ 0.224 µM) | 0.00192 µg/mL (≈ 0.00176 µM) | MIC (Nakaseomyces glabratus [18]): ≥ 2 µg/mL; MIC (Candida tropicalis [19]): ≥ 2 µg/mL; Activity (Nakaseomyces glabratus [21]): 2.2%; Activity (Candida tropicalis [22]): 5.8% |
| CCCCCOc1ccc(-c2cc(-c3ccc(C(=O)N[C@H]4C[C@@H](O)[C@@H](O)NC(=O)[C@@H]5[C@@H](O)[C@@H](C)CN5C(=O)[C@H]([C@H](O)CC(N)=O)NC(=O)[C@H]([C@H](O)[C@@H](O)c5ccc(O)c(OS(=O)(=O)O)c5)NC(=O)[C@@H]5C[C@@H](O)CN5C(=O)[C@H]([C@@H](C)O)NC4=O)cc3)no2)cc1 [MICAFUNGIN] (X1-[Orn(4R-OH,5R-OH)]T[Hyp][hTyr(3S-OH,4S-OH,3'-OSO3H)][Gln(3R-OH)][Pro(3S-OH,4S-Me)]; lactam 1-C) | 0.06 µg/mL (≈ 0.0472 µM) | 1 µg/mL (≈ 0.787 µM) | 0.03 µg/mL (≈ 0.0236 µM) | 2 µg/mL (≈ 1.57 µM) | > 16 µg/mL | 0.03 µg/mL (≈ 0.0236 µM) | 1 µg/mL (≈ 0.787 µM) | 4 µg/mL (≈ 3.15 µM) | 0.007545 µg/mL (≈ 0.00594 µM) | 0.4059 µg/mL (≈ 0.32 µM) | 15.144 µg/mL (≈ 11.9 µM) | 11.422 µg/mL (≈ 8.99 µM) | 0.0188 µg/mL (≈ 0.0148 µM) | 1.435 µg/mL (≈ 1.13 µM) | 1.088 µg/mL (≈ 0.856 µM) | 0.00071 µg/mL (≈ 0.000559 µM) | IC50 [23]: 0.4014 µg/mL (≈ 0.316 µM) |
